Experimental data published in ChEMBL document CHEMBL4014308, “Amphiphilic Tobramycin-Lysine Conjugates Sensitize Multidrug Resistant Gram-Negative Bacteria to Rifampicin and Minocycline” (J Med Chem, 2017).

Tests used:
Assay type in all cases: functional
Pseudomonas aeruginosa [1] = assay: Potentiation of minocycline-induced antibacterial activity against multidrug/extremely drug-resistant/colistin-resistant Pseudomonas aeruginosa isolate 101243 at 4 ug/ml after 18 hrs by checkerboard assay
Summary of the method: (§1)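 Checkerboard in Mueller-Hinton broth: antibiotic serially diluted along one axis and adjuvant along the other (10 × 7 matrix). Inoculum from a 0.5 McFarland saline suspension diluted 1:50 in MHB; 18 h at 37 °C, then plate read. MIC is the lowest concentration with no growth. FIC of each agent is its concentration in a no-growth well divided by its MIC alone; FIC index is the sum of both. FIC index ≤0.5 counts as synergy.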

Acinetobacter baumannii = assay: Synergistic antibacterial activity against multidrug-resistant Acinetobacter baumannii AB030 after 18 hrs in presence of minocycline by checkerboard assay; settings: AB030, 18 h
Summary of the method: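 Checkerboard in MHB with a 10 × 7 matrix: antibiotic serially diluted along one axis, adjuvant along the other. Inoculum was a 1:50 dilution of a 0.5 McFarland suspension, incubated 18 h at 37 °C and read on a plate reader. Each FIC is the concentration in a no-growth well divided by the MIC alone; FIC index is their sum, with ≤0.5 taken as synergy.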

Pseudomonas aeruginosa [2] = assay: Potentiation of moxifloxacin-induced antibacterial activity against Pseudomonas aeruginosa PAO1 at 4 ug/ml after 18 hrs by checkerboard assay; summary of the method: as §1
Pseudomonas aeruginosa [3] = assay: Synergistic antibacterial activity against Pseudomonas aeruginosa PAO1 after 18 hrs in presence of novobiocin by checkerboard assay; settings: PAO1, 18 h
Summary of the method: (§2)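 Checkerboard in MHB: antibiotic diluted along one axis and adjuvant along the other (10 × 7 matrix). Inoculum was a 1:50 dilution in MHB of a 0.5 McFarland saline suspension; incubated 18 h at 37 °C. Each FIC = concentration in the no-growth well divided by the MIC alone; FIC index = sum of both FICs. ≤0.5 synergy, 0.5–4 no interaction, ≥4 antagonism.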

Pseudomonas aeruginosa [4] = assay: Synergistic antibacterial activity against Pseudomonas aeruginosa PAO1 after 18 hrs in presence of ceftazidime by checkerboard assay; settings: PAO1, 18 h; summary of the method: as §2
Pseudomonas aeruginosa [5] = assay: Potentiation of rifampicin-induced antibacterial activity against multidrug/extremely drug-resistant/colistin-susceptible Pseudomonas aeruginosa isolate 101885 at 4 ug/ml after 18 hrs by checkerboard assay; summary of the method: as §1
Klebsiella pneumoniae = assay: Potentiation of rifampicin-induced antibacterial activity against multidrug-resistant Klebsiella pneumoniae 116381 at 4 ug/ml after 18 hrs by checkerboard assay; summary of the method: as §1

## Cl.Cl.Cl.Cl.Cl.Cl.Cl.NCCCC[C@H](N)C(=O)N(CCCCCCCCCCCCO[C@@H]1[C@@H](O[C@H]2O[C@H](CO)[C@@H](O)[C@H](N)[C@H]2O)[C@H](N)C[C@H](N)[C@H]1O[C@H]1O[C@H](CN)[C@@H](O)C[C@H]1N)Cc1c2ccccc2c(Cl)c2ccccc12
Pseudomonas aeruginosa [1]
  fractional inhibitory concentration index (FICI): 0.281
Acinetobacter baumannii
  MIC: 16 µg/mL
Pseudomonas aeruginosa [2]
  fractional inhibitory concentration index (FICI): 0.313
Pseudomonas aeruginosa [3]
  MIC: 2 µg/mL
Pseudomonas aeruginosa [4]
  MIC: 2 µg/mL
Pseudomonas aeruginosa [5]
  fractional inhibitory concentration index (FICI): 0.094
Klebsiella pneumoniae
  fractional inhibitory concentration index (FICI): 0.047
